Measurements from ChEMBL document CHEMBL1129338, “Inhibitors of acyl-CoA:cholesterol O-acyltransferase. synthesis and pharmacological activity of (+/-)-2-dodecyl-alpha-phenyl-N-(2,4,6-trimethoxyphenyl)-2H-tetrazole-5- acetamide and structurally related tetrazole amide derivatives” (J Med Chem, 1996).
pIC50: −log10 of the molar value.

What was measured:
Oryctolagus cuniculus [1] = assay: Oral bioactivity expressed as %inhibition after 4 hours of drug administration (dose 50 mg/kg) in rabbit bioassay; type: functional
In short: (§1)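 Plasma was taken before dosing and at 1, 2 and 4 h. Plasma (0.2 mL) was hexane-extracted, dried and redissolved in chloroform/methanol 2:1. It was then tested for ACAT inhibition in the liver microsomal assay alongside spiked standards and a 2.5 µM CI-976 reference.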

Rattus norvegicus [2] = assay: Percent change in total cholesterol (TC) in cholic acid (0.5%)-, cholesterol (1.5%) -, and peanut oil (5.5%)- fed rats at a dose 30 mg/kg.; type: functional
[3] = biological target: T1, Sterol O-acyltransferase 1 (Rattus norvegicus, UniProt O70536); assay: In vitro inhibitory activity against acyl coenzyme A:cholesterol acyltransferase 1 of liver microsomes isolated from cholesterol-fed rats.
T1 sequence (O70536 whole entry): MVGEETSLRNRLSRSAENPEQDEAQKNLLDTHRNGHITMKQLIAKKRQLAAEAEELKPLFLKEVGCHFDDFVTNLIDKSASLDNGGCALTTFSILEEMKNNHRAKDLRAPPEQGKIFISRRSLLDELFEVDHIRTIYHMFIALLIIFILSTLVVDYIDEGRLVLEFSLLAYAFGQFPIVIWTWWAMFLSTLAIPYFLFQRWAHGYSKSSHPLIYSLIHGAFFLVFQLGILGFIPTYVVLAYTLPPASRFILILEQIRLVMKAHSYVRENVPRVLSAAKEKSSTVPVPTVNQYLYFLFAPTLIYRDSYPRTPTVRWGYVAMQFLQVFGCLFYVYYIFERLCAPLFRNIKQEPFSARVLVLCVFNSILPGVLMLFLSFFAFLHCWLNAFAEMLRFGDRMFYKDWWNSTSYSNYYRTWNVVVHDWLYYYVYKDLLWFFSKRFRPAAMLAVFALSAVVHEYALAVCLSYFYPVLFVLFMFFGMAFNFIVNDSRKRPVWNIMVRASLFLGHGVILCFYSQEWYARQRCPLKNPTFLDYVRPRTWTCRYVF
In short: (§2)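 ACAT inhibition was measured in hepatic microsomes isolated from cholesterol-fed rats. Each determination was run in triplicate, and IC50 was reported.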

Rattus norvegicus [4] = assay: Percent change in High Density Lipoproteins (HDL) in Chronic Cholesterol -Fed rat model at a dose 30 mg/kg; type: functional
In short: (§3)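 Rats ate a high-fat, high-cholesterol diet for 14 days. During the second week they received the test compound daily by gavage at 30 mg/kg, in a carboxymethylcellulose/Tween-20 aqueous vehicle. Plasma lipids (total cholesterol, HDL-C, non-HDL-C) were read as percent change.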

[5] = biological target: T2, Sterol O-acyltransferase 1 (Mus musculus) (UniProt Q61263); assay: In vitro inhibitory activity against acyl coenzyme A:cholesterol acyltransferase 1 in cell culture assay using murine IC-21 macrophages at 0.1 uM
T2 sequence (whole entry): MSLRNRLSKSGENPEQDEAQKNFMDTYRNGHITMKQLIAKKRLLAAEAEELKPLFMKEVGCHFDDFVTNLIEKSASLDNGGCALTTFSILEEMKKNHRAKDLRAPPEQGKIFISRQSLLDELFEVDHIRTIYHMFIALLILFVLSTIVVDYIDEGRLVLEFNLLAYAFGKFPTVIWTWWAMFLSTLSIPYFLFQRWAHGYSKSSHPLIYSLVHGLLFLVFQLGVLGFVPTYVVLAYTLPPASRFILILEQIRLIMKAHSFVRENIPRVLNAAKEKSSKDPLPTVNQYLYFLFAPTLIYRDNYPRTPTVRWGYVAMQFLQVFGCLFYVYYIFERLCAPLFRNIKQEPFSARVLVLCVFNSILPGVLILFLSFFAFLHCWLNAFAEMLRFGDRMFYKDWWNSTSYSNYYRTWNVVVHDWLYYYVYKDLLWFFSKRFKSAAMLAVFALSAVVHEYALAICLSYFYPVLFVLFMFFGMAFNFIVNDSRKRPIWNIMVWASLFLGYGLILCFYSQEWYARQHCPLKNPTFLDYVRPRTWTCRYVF
In short: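 IC-21 mouse macrophages were preincubated 16 h in serum-free DMEM with 20 µM albumin and phosphatidylserine/cholesterol vesicles. The vesicles were sonicated in 150 mM NaCl, 5 mM MOPS, 1 mM EDTA, pH 7.4, and filter-sterilized. Medium was then replaced with serum-free DMEM containing the compound in DMSO at 0.1 µM. Percent inhibition was read, with cell protein measured by the Lowry method.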

Rattus norvegicus [6] = assay: Change in total cholesterol in Chronic Cholesterol-Fed rat model at dose 30 mg/kg; type: functional; in short: as §3
Rattus norvegicus [7] = assay: Percent change in non High Density Lipoproteins (HDL) in Chronic Cholesterol -Fed rat model at a dose 30 mg/kg
Oryctolagus cuniculus [8] = assay: % change in total cholesterol(TC) versus progression control (PC) with out drug intervention in chronic cholesterol-fed rabbit model at a dose of 25 mg/kg; type: functional
In short: (§4)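 Male New Zealand rabbits (1-1.5 kg) were meal-fed 50 g/day of chow with 0.5% cholesterol, 3% coconut oil and 3% peanut oil. After 1 week, compound was added to the diet for 2 weeks at 5 or 25 mg/kg. Plasma total cholesterol came from cardiac blood of fasted animals after nitrogen asphyxiation. It was compared with cholesterol-fed progression controls or with T0, the start of drug intervention, when plasma cholesterol was taken 24 h after the drug meal.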

[9] = biological target: T3, Acyl-CoA:cholesterol acyltransferase (Oryctolagus cuniculus, UniProt Q95214); assay: Inhibitory concentration against Acyl coenzyme A:cholesterol acyltransferase 1 from rabbit intestine
T3 sequence (Q95214 whole entry): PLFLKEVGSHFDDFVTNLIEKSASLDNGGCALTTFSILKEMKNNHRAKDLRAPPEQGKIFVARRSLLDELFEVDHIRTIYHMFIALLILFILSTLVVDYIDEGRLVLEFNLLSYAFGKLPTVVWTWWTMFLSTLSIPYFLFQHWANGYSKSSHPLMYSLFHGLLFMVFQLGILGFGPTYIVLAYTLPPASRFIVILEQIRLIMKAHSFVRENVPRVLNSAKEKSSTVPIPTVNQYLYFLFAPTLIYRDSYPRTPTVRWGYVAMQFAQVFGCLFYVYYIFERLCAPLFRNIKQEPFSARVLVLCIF

Rattus norvegicus [10] = assay: % change in total cholesterol in Chronic Cholesterol-Fed rat model at dose 30 mg/kg; type: functional; in short: as §3
[11] = test system: Acyl-CoA:cholesterol acyltransferase (Rattus norvegicus); assay: Ability to reduce cholesterol absorption, i.e. the appearance of lymph cholesteryl ester at a dose of 10 mg/kg
Oryctolagus cuniculus [12] = assay: Dose response in cholesterol fed rabbit after oral administration; type: functional
In short: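 Cholesterol-fed rabbit model with oral dosing across a dose series, 8 animals per dose. Plasma cholesterol reduction was averaged at each dose. ED50, the dose lowering plasma total cholesterol 50%, was calculated from these mean responses with the median-effect equation.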

Rattus norvegicus [13] = assay: Effective dose to lower nonHDL-C in a cholesterol fed rat model in vivo; type: functional
[14] = biological target: T1, Sterol O-acyltransferase 1; assay: Inhibitory concentration against Acyl coenzyme A:cholesterol acyltransferase 1 from rat liver; in short: as §2
Oryctolagus cuniculus [15] = assay: Oral bioactivity expressed as %inhibition after 4 hours of drug administration (dose 25 mg/kg) in rabbit bioassay; type: functional; in short: as §1
Oryctolagus cuniculus [16] = assay: % change in total cholesterol(TC) versus progression control (PC) with out drug intervention in chronic cholesterol-fed rabbit model at a dose of 5 mg/kg; type: functional; in short: as §4
Oryctolagus cuniculus [17] = assay: Percent change in total cholesterol(TC) versus (T0)- at which drug intervention begins at a dose of 25 mg/kg in the chronic cholesterol-fed rabbit model; type: functional; in short: as §4
Oryctolagus cuniculus [18] = assay: Change in total cholesterol(TC) versus (T0)- at which drug intervention begins at a dose of 5 mg/kg in chronic cholesterol-fed rabbit model; type: functional; in short: as §4
[19] = biological target: T4, Acyl-CoA:cholesterol acyltransferase (Oryctolagus cuniculus) (UniProt Q95214); settings: at 25 mg/kg
T4 sequence (whole entry): T3 sequence (Q95214 whole entry)

[20] = biological target: T4, Acyl-CoA:cholesterol acyltransferase (Oryctolagus cuniculus); settings: 25 mg/kg
Oryctolagus cuniculus [21] = assay: Change in total cholesterol(TC) versus progression control (PC) with out drug intervention in chronic cholesterol-fed rabbit model at a dose of 25 mg/kg; type: functional; in short: as §4
Oryctolagus cuniculus [22] = assay: Change in total cholesterol(TC) versus progression control (PC) with out drug intervention in chronic cholesterol-fed rabbit model at a dose of 5 mg/kg; type: functional; in short: as §4
Rattus norvegicus [23] = assay: In vitro percent decrease in cholesterol activity at 30 mg/kg in acute rat screen; type: functional; settings: in the assay text read “In vivo” for “In vitro”
In short: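 Rats received a single gavage dose of 30 mg/kg, suspended in carboxymethylcellulose/Tween-20 in water, followed by one high-fat, high-cholesterol meal. The read-out was inhibition of the overnight rise in plasma total cholesterol, as percent change.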

Oryctolagus cuniculus [24] = assay: % change in total cholesterol(TC) versus (T0)- at which drug intervention begins at a dose of 5 mg/kg in chronic cholesterol-fed rabbit model; type: functional; in short: as §4
[25] = biological target: Sterol O-acyltransferase 1 (Mus musculus) (UniProt Q61263); assay: Percent change of compound against Acyl coenzyme A:cholesterol acyltransferase 1 in cell culture assay using murine IC-21 macrophages at 0.1(uM)
Rattus norvegicus [26] = assay: Percent change in total cholesterol (TC) in cholic acid (0.5%) - cholesterol (1.5% - peanut oil (5.5%) - fed rats at a dose 30 mg/kg; type: functional

C=CCCCCCCCCCn1nnc(C(C(=O)Nc2c(OC)cc(OC)cc2OC)c2ccccc2)n1 (stereo not drawn)
inhibition in vivo at 50 mg/kg (Oryctolagus cuniculus [1]): 26%
Change (Rattus norvegicus [2]): <56%
pIC50 [3]: 7.27
Change (Rattus norvegicus [4]): 102%
inhibition [5]: 54%
Change (Rattus norvegicus [6]): <72%
Change (Rattus norvegicus [7]): <77%

CCCCCCCCCCCCn1nnc(C(C(=O)Nc2c(OC)cc(OC)cc2OC)c2ccccc2)n1 (stereo not drawn)
inhibition in vivo at 50 mg/kg (Oryctolagus cuniculus [1]): 4%
Change (Rattus norvegicus [2]): <63%
Change (Oryctolagus cuniculus [8]): <78%
pIC50 [3]: 7.64
pIC50 [9]: 8.10
Change (Rattus norvegicus [10]): <60%
Reduction [11]: 79%
ED50 (Oryctolagus cuniculus [12]): 0.1 mg/kg
Change (Rattus norvegicus [4]): 83%
ED50 (Rattus norvegicus [13]): 6.4 mg/kg
pIC50 [14]: 7.64
inhibition [5]: 40%
inhibition in vivo at 25 mg/kg (Oryctolagus cuniculus [15]): 0%
Change (Oryctolagus cuniculus [16]): <71%
Change (Oryctolagus cuniculus [17]): <38%
Change (Rattus norvegicus [7]): <68%

CCCCCCCCCCC(C)(C)C(=O)Nc1c(OC)cc(OC)cc1OC [CL-976]
Change (Oryctolagus cuniculus [18]): 96%
inhibition [19]: 45%
Change [20]: 19%
Change (Oryctolagus cuniculus [21]): <54%
ED50 (Oryctolagus cuniculus [12]): 21.8 mg/kg
ED50 (Rattus norvegicus [13]): 19 mg/kg
Change (Oryctolagus cuniculus [22]): <28%

CCCCCCCCCCCCc1nnn(C(C(=O)Nc2c(OC)cc(OC)cc2OC)c2ccccc2)n1 (stereo not drawn)
Change (Rattus norvegicus [2]): <65%
Change (Oryctolagus cuniculus [8]): <68%
pIC50 [3]: 7.68
inhibition [5]: 52%
Decrease (Rattus norvegicus [23]): 65%
Change (Oryctolagus cuniculus [24]): <11%
inhibition in vivo at 25 mg/kg (Oryctolagus cuniculus [15]): 0%
Change (Oryctolagus cuniculus [16]): <63%

CCCCCCCCCCCCn1nnc(C(=O)Nc2c(OC)cc(OC)cc2OC)n1
Change [25]: 21%
pIC50 [3]: 4.45

CCCCCCCCCCCCn1nnc(C(C(=O)Nc2c(C(C)C)cccc2C(C)C)c2ccccc2)n1 (stereo not drawn)
Change (Rattus norvegicus [2]): <66%
Change (Oryctolagus cuniculus [8]): <73%
ED50 (Oryctolagus cuniculus [12]): 1.2 mg/kg
Change (Rattus norvegicus [4]): 27%
inhibition [5]: 47%
Decrease (Rattus norvegicus [23]): 66%
Change (Rattus norvegicus [6]): <38%
inhibition in vivo at 25 mg/kg (Oryctolagus cuniculus [15]): 96%
Change (Oryctolagus cuniculus [16]): <61%
Change (Oryctolagus cuniculus [17]): <43%
Change (Rattus norvegicus [7]): <40%

CCCCCCCCCCCCn1nnc(C(C)C(=O)Nc2c(OC)cc(OC)cc2OC)n1 (stereo not drawn)
pIC50 [3]: 7.51
Change (Rattus norvegicus [26]): <55%
inhibition [5]: 49%

C=CCCCCCCCCCCn1nnc(C(C(=O)Nc2c(OC)cc(OC)cc2OC)c2ccccc2)n1 (stereo not drawn)
inhibition in vivo at 50 mg/kg (Oryctolagus cuniculus [1]): 37%
Change (Rattus norvegicus [2]): <63%
pIC50 [3]: 7.60
Change (Rattus norvegicus [4]): 98%
inhibition [5]: 37%
Change (Rattus norvegicus [6]): <52%
Change (Rattus norvegicus [7]): <58%

CCCCCCCCCCCCc1nnn(C(C(=O)Nc2c(C(C)C)cccc2C(C)C)c2ccccc2)n1 (stereo not drawn)
Change (Rattus norvegicus [2]): <77%
Change (Oryctolagus cuniculus [8]): <68%
pIC50 [3]: 7.82
Change (Rattus norvegicus [4]): 50%
inhibition [5]: 67%
Decrease (Rattus norvegicus [23]): 77%
Change (Oryctolagus cuniculus [24]): 18%
inhibition in vivo at 25 mg/kg (Oryctolagus cuniculus [15]): 91%
Change (Oryctolagus cuniculus [16]): <55%
Change (Oryctolagus cuniculus [17]): <20%

CCCCCCCCCCCCn1nnc(C(Cc2ccccc2)C(=O)Nc2c(OC)cc(OC)cc2OC)n1 (stereo not drawn)
Change (Rattus norvegicus [2]): <73%
pIC50 [3]: 7.31
Change (Rattus norvegicus [10]): <48%
Change (Rattus norvegicus [4]): 27%
inhibition [5]: 77%
inhibition in vivo at 25 mg/kg (Oryctolagus cuniculus [15]): 0%
Change (Rattus norvegicus [7]): <50%
